In general, pIC50 refers to the negative decadic logarithm of the IC50, by convention in mol/L. Read a low pIC50 as a large IC50.

Each structure is given as a SMILES string. pIC50: −log10 of the molar value. Values after ≈ are worked out from the molar mass of the structure shown.

The test system of one assay is MCF7. The assay is described as follows: Cytotoxicity against human MCF7 after 24 hrs by MTT assay. The assay is classed as functional, cell-based. As to conditions: MCF7, 24 h. Summed up: (§1)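 Cells grown in MEM with 10% FBS and 1% glutamine at 5% CO2, seeded at 1.0×10^4 cells. Exposed to compounds at 1–100 µM in medium containing 0.1% DMSO for 24 h at 37 °C. MTT (1 mg/ml) added for 5 h at 37 °C, then DMSO added and absorbance read at 540 nm. Run in triplicate; IC50 determined.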
Background: Tetrazolium dyes change colour on reduction, which living cells bring about.

A further assay concerns HeLa. The assay is described as follows: Cytotoxicity against human HeLa after 24 hrs by MTT assay. The class given is functional, cell-based. Summed up:
as §1

The next assay has as its system Staphylococcus aureus. The assay is described as follows: Antibacterial activity against Staphylococcus aureus ATCC 29213 after 24 hrs by browth microdilution assay. Conditions: ATCC 29213, 24 h. The class given is functional. Summed up:
(§2)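 Broth microdilution per CLSI. Colonies suspended in 0.9% saline and adjusted to McFarland 0.5. Compounds dissolved in DMSO, diluted with distilled water to 100, 50, 25, 12.5, 6.25 and 3.125 µg/ml, with DMSO as negative control. Gentamycin (Gram-negative) and amikacin (Gram-positive) served as reference drugs. Incubation at 37 °C for 24 h. MIC taken as the lowest concentration preventing visible growth.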

The subject of assay [1] is Staphylococcus aureus (ATCC 25923). The assay is described as follows: Antibacterial activity against Staphylococcus aureus ATCC 25923 after 24 hrs by browth microdilution assay. As to conditions: ATCC 25923, 24 h.
The subject of the next assay is Enterococcus faecalis. The assay can be described thus: Antibacterial activity against Enterococcus faecalis ATCC 29212 after 24 hrs by browth microdilution assay. The assay is classed as functional. Conditions: ATCC 29212, 24 h. Summed up: as §2
Assay [2] relates to Staphylococcus epidermidis. The assay is described as follows: Antibacterial activity against Staphylococcus epidermidis ATCC 12228 after 24 hrs by browth microdilution assay. Conditions: ATCC 12228, 24 h. The class given is functional. In outline:
as §2
(Dilution methods test growth across graded concentrations, often in twofold steps.)

Another assay concerns Enterobacter cloacae. The assay is described as follows: Antibacterial activity against Enterobacter cloacae ATCC 13047 after 24 hrs by browth microdilution assay. The class given is functional. Conditions: ATCC 13047, 24 h. In outline: as §2
The subject of another assay is Pseudomonas aeruginosa. The assay is described as follows: Antibacterial activity against Pseudomonas aeruginosa ATCC 27853 after 24 hrs by browth microdilution assay. The class given is functional. Conditions: ATCC 27853, 24 h. Summed up:
as §2

Another assay relates to Candida tropicalis. The assay can be described thus: Antifungal activity against Candida tropicalis ATCC 20336 after 48 hrs by browth microdilution assay. The assay is classed as functional. Conditions: ATCC 20336, 48 h. Summed up: (§3)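 Yeast colonies suspended in 0.9% saline and adjusted to McFarland 0.5, then tested by CLSI broth microdilution. Compounds in DMSO, diluted with distilled water to 3.125–100 µg/ml, with DMSO as negative control and nystatin as reference. Incubation at 37 °C, read after 48 h. MIC is the lowest concentration with no visible growth.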

The test system of the next assay is Candida albicans. The assay can be described thus: Antifungal activity against Candida albicans ATCC 90028 after 48 hrs by browth microdilution assay. The class given is functional. Conditions: ATCC 90028, 48 h. In outline:
as §3

The next assay has as its system Escherichia coli. The assay can be described thus: microbe, parasite or virus in culture. Conditions: ATCC 25922, 24 h.
For a further assay, the system named is Pichia kudriavzevii. The assay is described as follows: Antifungal activity against Candida krusei ATCC 6268 after 48 hrs by browth microdilution assay. The class given is functional. As to conditions: ATCC 6268, 48 h. Summed up: as §3
The next assay has as its system Nakaseomyces glabratus. The assay is described as follows: Antifungal activity against Candida glabrata ATCC 32554 after 48 hrs by browth microdilution assay. The class given is functional. Conditions: ATCC 32554, 48 h. Summed up:
as §3

The test system of the next assay is Proteus vulgaris. The assay is described as follows: Antibacterial activity against Proteus vulgaris ATCC 13315 after 24 hrs by browth microdilution assay. The assay is classed as functional. As to conditions: ATCC 13315, 24 h. Summed up:
as §2

With `O=C(NC(=S)Nc1nc2ccccc2s1)c1ccc([N+](=O)[O-])cc1`, the pIC50 in the assay on MCF7 is 4.47; with HeLa, 4.20.

On to `NCC[C@H](O)C(=O)N[C@@H]1C[C@H](N)[C@@H](O[C@H]2O[C@H](CN)[C@@H](O)[C@H](O)[C@H]2O)[C@H](O)[C@H]1O[C@H]1O[C@H](CO)[C@@H](O)[C@H](N)[C@H]1O` [AMIKACIN], for which the MIC came out at 2 µg/mL (≈ 3.42 µM) in the assay on Staphylococcus aureus, 2 µg/mL (≈ 3.42 µM) in [1], 4 µg/mL (≈ 6.83 µM) in the assay on Enterococcus faecalis and 0.5 µg/mL (≈ 0.854 µM) in assay [2].

As to `O=C(NC(=S)Nc1nc2ccccc2s1)N1CCOCC1`, the MIC in the assay with Enterobacter cloacae amounted to 25 µg/mL (≈ 77.5 µM); with Pseudomonas aeruginosa, 50 µg/mL (≈ 155 µM); with Staphylococcus aureus it was 50 µg/mL (≈ 155 µM); against Candida tropicalis it was 25 µg/mL (≈ 77.5 µM); in the assay on Candida albicans it was 25 µg/mL (≈ 77.5 µM); in the assay on Escherichia coli, 25 µg/mL (≈ 77.5 µM). Moreover, the MIC in assay [1] turned out to be 50 µg/mL (≈ 155 µM); against Pichia kudriavzevii it was 25 µg/mL (≈ 77.5 µM); against Enterococcus faecalis, 50 µg/mL (≈ 155 µM); with Nakaseomyces glabratus it was 25 µg/mL (≈ 77.5 µM); against Proteus vulgaris, 25 µg/mL (≈ 77.5 µM); in [2], 25 µg/mL (≈ 77.5 µM). Moreover, the results for the negative-log IC50 (pIC50) in the assay on MCF7 and in the assay on HeLa were 4.53 and 4.29, respectively.

With `CCCC(=O)NC(=S)Nc1nc2ccccc2s1`, the negative-log IC50 (pIC50) was 4.44 with MCF7 and 4.25 in the assay with HeLa. Moreover, the MIC in the assay with Candida tropicalis turned out to be 50 µg/mL (≈ 179 µM); with Candida albicans, 20 µg/mL (≈ 71.6 µM); in the assay with Pichia kudriavzevii it was 25 µg/mL (≈ 89.5 µM); against Nakaseomyces glabratus, 50 µg/mL (≈ 179 µM).

`Nc1ccc2sc(NC(=S)NC(=O)c3ccc([N+](=O)[O-])cc3)nc2c1`: the MIC against Enterobacter cloacae was found to be 25 µg/mL (≈ 66.9 µM); against Pseudomonas aeruginosa, 50 µg/mL (≈ 134 µM); in the assay with Staphylococcus aureus it was 50 µg/mL (≈ 134 µM); in the assay on Candida tropicalis, 25 µg/mL (≈ 66.9 µM); in the assay with Candida albicans, 50 µg/mL (≈ 134 µM); in the assay on Escherichia coli, 25 µg/mL (≈ 66.9 µM). Moreover, the MIC in assay [1] was 50 µg/mL (≈ 134 µM); in the assay on Pichia kudriavzevii, 50 µg/mL (≈ 134 µM); in the assay on Enterococcus faecalis, 50 µg/mL (≈ 134 µM); in the assay on Nakaseomyces glabratus, 50 µg/mL (≈ 134 µM); in the assay on Proteus vulgaris it was 25 µg/mL (≈ 66.9 µM); in [2] it was 50 µg/mL (≈ 134 µM). Further, the values for the pIC50 in the assay on MCF7 and with HeLa were 4.48 and 4.20, respectively.

In the case of `O=C(NC(=S)Nc1nc2cc([N+](=O)[O-])ccc2s1)N1CCOCC1`, the MIC in the assay on Enterobacter cloacae amounted to 15 µg/mL (≈ 40.8 µM); against Pseudomonas aeruginosa, 25 µg/mL (≈ 68 µM); with Staphylococcus aureus, 25 µg/mL (≈ 68 µM); against Candida tropicalis, 5 µg/mL (≈ 13.6 µM); against Candida albicans, 15 µg/mL (≈ 40.8 µM); against Escherichia coli, 15 µg/mL (≈ 40.8 µM). The MIC in assay [1] was determined as 20 µg/mL (≈ 54.4 µM); against Pichia kudriavzevii it was 20 µg/mL (≈ 54.4 µM); in the assay on Enterococcus faecalis it was 10 µg/mL (≈ 27.2 µM); in the assay on Nakaseomyces glabratus it was 5 µg/mL (≈ 13.6 µM); against Proteus vulgaris it was 20 µg/mL (≈ 54.4 µM); in assay [2], 10 µg/mL (≈ 27.2 µM). Also, the negative-log IC50 (pIC50) in the assay on MCF7 is 4.51; with HeLa it was 4.26.

Turning to `Nc1ccc2sc(NC(=S)NC(=O)c3cccs3)nc2c1`, the MIC worked out at 50 µg/mL (≈ 149 µM) in the assay on Enterobacter cloacae; 50 µg/mL (≈ 149 µM) in the assay with Pseudomonas aeruginosa; 25 µg/mL (≈ 74.7 µM) against Candida tropicalis; 25 µg/mL (≈ 74.7 µM) against Candida albicans; 20 µg/mL (≈ 59.8 µM) in the assay on Escherichia coli; 25 µg/mL (≈ 74.7 µM) against Pichia kudriavzevii. In addition, the MIC against Nakaseomyces glabratus amounted to 20 µg/mL (≈ 59.8 µM); against Proteus vulgaris, 25 µg/mL (≈ 74.7 µM). The values for the pIC50 in the assay on MCF7 and in the assay with HeLa were 4.55 and 4.25, respectively.

In the case of `CCCC(=O)NC(=S)Nc1nc2cc([N+](=O)[O-])ccc2s1`, the MIC is 20 µg/mL (≈ 61.7 µM) against Enterobacter cloacae; 20 µg/mL (≈ 61.7 µM) with Pseudomonas aeruginosa; 50 µg/mL (≈ 154 µM) with Staphylococcus aureus; 50 µg/mL (≈ 154 µM) with Candida tropicalis; 20 µg/mL (≈ 61.7 µM) with Candida albicans; 25 µg/mL (≈ 77.1 µM) against Pichia kudriavzevii. The MIC against Enterococcus faecalis came out at 50 µg/mL (≈ 154 µM); in the assay with Nakaseomyces glabratus, 25 µg/mL (≈ 77.1 µM); with Proteus vulgaris it was 20 µg/mL (≈ 61.7 µM); in assay [2] it was 50 µg/mL (≈ 154 µM). Further, in the assay on MCF7, the pIC50 was under 4.00.

The record behind these values is ChEMBL document CHEMBL1157014, “Synthesis, characterization and biological evaluation of some thiourea derivatives bearing benzothiazole moiety as potential antimicrobial and anticancer agents” (Eur J Med Chem, 2010).
